The values below come from ChEMBL document CHEMBL1138854, “Synthesis and antitumor activity of guanylhydrazones from 6-(2,4-dichloro-5-nitrophenyl)imidazo[2,1-b]thiazoles and 6-pyridylimidazo[2,1-b]thiazoles(1)” (2006).

Several values for one entry are separate records, joined by “and”; a condition that tells them apart may be missing. Identical values can stand only once.

A word on the LC50: it is the concentration lethal to half of the exposed cells or organisms. Lower therefore signals a more lethal substance.

The nature of this assay: Antitumor activity against renal cell lines of the NCI60 panel. Type of assay: functional, Homo sapiens. Summed up: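 Run by NCI in the 60-cell-line panel (details in Supporting Information). Highest concentration 10^-4 M unless noted (one case 10-2.6 M). Values expressed as -log molar concentration giving 50% growth inhibition (pGI50), total cytostasis (pTGI) or 50% cell kill (pLC50); only values >4.00 reported; mean graph midpoint is the calculated panel mean.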
Molecule `N=C(N)N/N=C/c1c(-c2cc([N+](=O)[O-])c(Cl)cc2Cl)nc2n1CCS2` showed an LC50 of 5.25 µM.

As to `Cc1sc2nc(-c3cc([N+](=O)[O-])c(Cl)cc3Cl)c(/C=N/NC(=N)N)n2c1C`, the LC50 is 36.3 µM and 85.1 µM.

The molecule `Cc1csc2nc(-c3cc([N+](=O)[O-])c(Cl)cc3Cl)c(/C=N/N=C(N)N)n12` came in with an LC50 of 64.6 µM.

In the case of `CCc1cn2c(/C=N/NC(=N)N)c(-c3cc([N+](=O)[O-])c(Cl)cc3Cl)nc2s1`, the median lethal concentration (LC50) is 3.02 µM and 6.46 µM.

Regarding `Cc1sc2nc(-c3ccccn3)c(/C=N/NC(=N)N)n2c1C`, the LC50 was determined as 57.5 µM.

For `Cc1cn2c(/C=N/NC(=N)N)c(-c3ccncc3)nc2s1`, the LC50 was 72.4 µM.

Molecule `N=C(N)N/N=C/c1c(-c2ccccn2)nc2sc(Cl)cn12` gave a median lethal concentration (LC50) of 28.8 µM.

Take `N=C(N)N/N=C/c1c(-c2cccnc2)nc2sc(Cl)cn12`: the LC50 came to 69.2 µM. This LC50 lies about 2.4-fold higher than the previous one.

As to `N=C(N)N/N=C/c1c(-c2cc([N+](=O)[O-])c(Cl)cc2Cl)nc2sccn12`, the median lethal concentration (LC50) is 4.47 µM and 24 µM.

For the molecule `N=C(N)N/N=C/c1c(-c2ccc(Cl)c([N+](=O)[O-])c2)nc2n1CCS2`, the 50% lethal concentration (LC50) is 28.2 µM and 64.6 µM.

Turning to `N=C(N)N/N=C/c1c(-c2ccncc2)nc2sc(Cl)cn12`, the LC50 was 15.8 µM and 44.7 µM.

The molecule `CCCc1cn2c(/C=N/NC(=N)N)c(-c3cc([N+](=O)[O-])c(Cl)cc3Cl)nc2s1` returned an LC50 of 5.37 µM. This lies in the single-digit micromolar range.

As to `Cc1cn2c(/C=N/NC(=N)N)c(-c3ccccn3)nc2s1`, the LC50 was 19.5 µM and 53.7 µM.

Consider `Cc1cn2c(/C=N/NC(=N)N)c(-c3cccnc3)nc2s1`, for which the median lethal concentration (LC50) is 27.5 µM and 61.7 µM.

Turning to `N=C(N)N/N=C/c1c(-c2cc([N+](=O)[O-])c(Cl)cc2Cl)nc2sc(Cl)cn12`, the median lethal concentration (LC50) is 97.7 µM. In other words, the double-digit micromolar range.
